ChEMBL document CHEMBL1833877, “Antinociceptive properties of bergenin” (J Nat Prod, 2011)
The source made the active and inactive calls.

Key:
Assay type in all cases: functional, organism-based
Set-up in all cases: dose 10 mg/kg
Mus musculus [1] = assay: Antinociceptive activity in mouse assessed as inhibition of acetic acid-induced abdominal constrictions at 10 mg/kg, ip administered 40 mins before acetic acid challenge measured for 30 mins; conditions: Abdomen
Outline: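 Dosing was ip in 2% DMSO/saline 40 min before ip acetic acid (0.8% v/v, 10 mL/kg). Writhes (abdominal contraction with hind-limb stretching) were counted over 0–30 min. n = 6 mice/group, means ± SEM, ANOVA with Tukey.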

Mus musculus [2] = assay: Antinociceptive activity against formalin-induced pain in mouse assessed as paw licking during early phase (0 to 10 mins) at 10 mg/kg, ip administered 40 mins before formalin challenge
Outline: (§1)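 Mice were acclimated 30 min in an observation chamber, then given 20 μL of 2.5% formalin sc into the dorsal hind paw. Dosing was ip (2% DMSO/saline vehicle) 40 min beforehand. Time spent licking the injected paw was scored over 0–10 min and 10–60 min. n = 6/group, means ± SEM, ANOVA with Tukey.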

Mus musculus [3] = assay: Antinociceptive activity against formalin-induced pain in mouse assessed as paw licking during late phase (10 to 60 mins) at 10 mg/kg, ip administered 40 mins before formalin challenge; outline: as §1

Measured: Activity

COc1ccc2c(c1)c(CC(=O)O)c(C)n2C(=O)c1ccc(Cl)cc1
active: all assays above
